DENV2 CPE: inhibitors of DENV2 cytopathic effect; DENV2-infected cells, cytopathic effect rescue, plate reader; CPE inhibition, % at 9.99 µM; 350,000 compounds, 1.7% hits; AID 651640; in the data active = CPE inhibition above about 20%, passing the limit was not always enough; inconclusive = no clear call, values can overlap the other calls; tested in BHK-21 cells
E-selectin induc: induces E-selectin expression in human endothelial cells | P16581 | HUVEC E-selectin immunofluorescence imaging; normalized: neutral wells 0, TNF-alpha wells 100 | activation, % at 7.58 µM | 260,000 compounds, 0.37% hits;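 active = mean E-selectin-positive cell signal at least 10% of the positive control, reached in at least 60% of replicates, without over 20% cell loss; inconclusive = no rule given, readout overlaps actives, possibly toxicity-flagged; inactive = the rest, including those meeting only one limit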
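System: HUVEC / Compound: single concentration / Signal: immunofluorescence imaging / Read-out: percent E-selectin-positive cells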
SIRT5 inh: blocks human SIRT5 desuccinylation of peptide; Q9NXA8; inhibition, % at 15 µM; Purified SirT5, succinyl-peptide AMC, trypsin-coupled fluorescence; 330,000 compounds, 1.1% hits; in the data active = inhibition above about 15%; inconclusive = no clear call, values can overlap the other calls
Target sequence (Q9NXA8 whole entry, looked up): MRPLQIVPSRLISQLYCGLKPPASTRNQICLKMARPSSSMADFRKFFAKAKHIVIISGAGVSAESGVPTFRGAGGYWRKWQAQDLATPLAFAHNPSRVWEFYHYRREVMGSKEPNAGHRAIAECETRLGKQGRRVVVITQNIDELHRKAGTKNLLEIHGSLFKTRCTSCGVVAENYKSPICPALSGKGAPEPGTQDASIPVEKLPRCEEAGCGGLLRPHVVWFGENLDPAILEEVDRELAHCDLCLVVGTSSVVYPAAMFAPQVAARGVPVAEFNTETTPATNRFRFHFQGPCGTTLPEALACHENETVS
A number is an active result; i = inactive; ? = inconclusive; nt = no result shown. A selection: hits, their analogues and other compounds. The true share with any hit is near 2.8%.

SMILES	DENV2 CPE	E-selectin induc	SIRT5 inh
Cc1ccc(S(=O)(=O)N[C@@H]2C=C[C@H](CC(=O)O)O[C@H]2CO)cc1	i	i	i
C[C@@H]1CN([C@H](C)CO)C(=O)c2cccc(NC(=O)Nc3ccc4c(c3)OCO4)c2O[C@H]1CN(C)C(=O)Nc1ccccc1	100.0	i	nt
CC(=O)N[C@@H]1CC[C@H](CCNC(=O)C2CCCC2)O[C@H]1CO	90	i	i
COc1ccc(C)cc1N(CC(=O)Nc1ccc(S(=O)(=O)N2CCOCC2)cc1)S(C)(=O)=O	24.4	i	i
C[C@H](CO)N1C[C@H](C)[C@H](CN(C)Cc2ccccn2)Oc2cc(C#C[C@@H](C)O)ccc2S1(=O)=O	i	i	i
CCNC(=O)C[C@H]1CC[C@H]2[C@@H](COC[C@@H](O)CN2C(=O)C2CCCC2)O1	107	i	i
COc1ccc(NC(=O)Nc2ccc3c(c2)C(=O)N([C@H](C)CO)C[C@H](C)[C@@H](CN(C)Cc2ccncc2)O3)cc1	i	170	i
COc1ccc(CN(C)C[C@H]2OCCCC[C@@H](C)Oc3ccc(N(C)C)cc3C(=O)N([C@@H](C)CO)C[C@H]2C)cc1	i	i	i
COc1ccc(NC(=O)COC(=O)CCCC2=NS(=O)(=O)c3ccccc3N2)cc1	i	nt	i
Cc1noc(C)c1NC(=O)N(C)C[C@@H]1OCCCC[C@H](C)Oc2ccc(NC(=O)C3CCCCC3)cc2C(=O)N([C@@H](C)CO)C[C@@H]1C	i	i	i
Cc1ccc(S(=O)(=O)N(C)C[C@@H]2Oc3ccc(NC(=O)C4CC4)cc3C(=O)N([C@@H](C)CO)C[C@H]2C)cc1	i	i	i
CO[C@H]1CN(C)C(=O)c2cc(NC(=O)c3ccccc3F)ccc2OC[C@H](C)N(CC2CC2)C[C@@H]1C	i	i	i
CC(C)C#Cc1ccc([C@H]2[C@H]3CN(C(=O)NC4CCCCC4)CC(=O)N3[C@H]2CO)cc1	?	i	i
C[C@@H]1CN([C@@H](C)CO)S(=O)(=O)c2ccc(C#CC3CCCC3)cc2O[C@@H]1CN(C)Cc1cccnc1	i	i	i
O=C1NC(=O)c2cc([N+](=O)[O-])cc3cccc1c23	i	nt	i
COc1ccccc1-c1ccc2c(c1)O[C@@H](CN(C)S(=O)(=O)c1ccc(F)cc1)[C@@H](C)CN([C@@H](C)CO)S2(=O)=O	i	i	23
C[C@@H]1CN([C@H](C)CO)C(=O)c2cc(C#CCN(C)C)cnc2O[C@H]1CN(C)C(=O)c1ccc2c(c1)OCO2	i	i	i
CO[C@H]1CN(C)C(=O)c2ccc(NC(=O)C3CC3)cc2OC[C@@H](C)N(Cc2cccnc2)C[C@H]1C	i	i	i
C[C@H]1CN([C@@H](C)CO)S(=O)(=O)c2ccc(C3=CCCCC3)cc2O[C@H]1CN(C)C(=O)C1CCC1	i	i	i
C[C@H](CO)N1C[C@H](C)[C@H](CN(C)Cc2ccccc2)Oc2cc(C#C[C@@H](C)O)ccc2S1(=O)=O	i	i	i
O=C(NCC[C@H]1CC[C@H](NC(=O)C2CCCC2)[C@H](CO)O1)c1cc(Cl)cc(Cl)c1	i	i	i
CC(C)(C)OC(=O)N1CCC[C@H]1c1nnc(SCc2cccc(Cl)c2)o1	i	nt	23.2
COCC(=O)N1CC2(CCN(Cc3ccc(Cl)cc3)CC2)c2c([nH]c3cc(OC)ccc23)[C@H]1CO	i	i	i
COc1ccc(S(=O)(=O)Nc2ccc3c(c2)C(=O)N([C@H](C)CO)C[C@@H](C)[C@H](CN(C)S(=O)(=O)c2cccs2)O3)cc1	i	i	i
Cc1cc(C(=O)CN2C(=O)C(=O)N(Cc3ccco3)C2=O)c(C)n1CCc1ccccc1	i	nt	i
SMILES	DENV2 CPE	E-selectin induc	SIRT5 inh
CC=Cc1ccc2n(c1=O)C[C@H]1[C@H](CO)[C@@H](C(=O)NCc3ccc4c(c3)OCO4)[C@@H]2N1C(=O)CC (mixture of isomers)	i	i	i
C[C@H]1CN([C@@H](C)CO)C(=O)c2cc(NC(=O)C3CCCCC3)ccc2O[C@H]1CN(C)Cc1ccc(Cl)c(Cl)c1	i	i	i
C[C@@H]1CN([C@H](C)CO)C(=O)c2cc(C#CC3CCCC3)cnc2O[C@H]1CN(C)S(=O)(=O)c1cccc(F)c1	?	i	i
O=C(N1CCOCC1)[C@]1(CCS(=O)(=O)c2ccccc2)N=C(c2ccc(OCCCO)cc2)O[C@@H]1c1ccccc1	22.8	nt	i
C[C@@H]1CN([C@H](C)CO)C(=O)Cc2cc(NC(=O)C3CC3)ccc2O[C@H]1CN(C)C	i	i	i
Cc1ccccc1S(=O)(=O)N[C@H]1CC[C@@H](CCn2cc(-c3ccccc3)nn2)O[C@H]1CO	i	i	i
O=S(=O)(c1ccc(F)cc1)N1CCN(c2ncccn2)CC1	i	i	i
CN1C(=O)c2cc(NC(=O)C3CCCC3)ccc2OC[C@@H]2O[C@H](CC(=O)NCc3ccccc3F)CC[C@@H]21	i	i	i
Cc1ccc(S(=O)(=O)N(C)C[C@@H]2Oc3ccc(NC(=O)Cc4ccccc4)cc3CC(=O)N([C@@H](C)CO)C[C@H]2C)cc1	?	i	i
COc1cccc(C2c3[nH]c4ccccc4c3C[C@H]3C(=O)N(c4ccccc4C(=O)N4CCC(C(=O)O)CC4)C(=O)N23)c1 (stereo partly drawn)	83	nt	i
COc1ccc(CN(C)C[C@H]2OCCCC[C@H](C)Oc3ccc(NS(=O)(=O)c4cn(C)cn4)cc3C(=O)N([C@@H](C)CO)C[C@H]2C)cc1	i	i	i
C[C@H]1CN([C@@H](C)CO)C(=O)c2cc(-c3cccnc3)cnc2O[C@@H]1CN(C)C(=O)C1CCC1	i	i	i
CCOc1ccc(NS(=O)(=O)c2ccc(C(=O)N3CCCCC3)cc2)cc1	i	i	i
Cc1cc(C(=O)N/N=C2\CCCc3ccccc32)c(C)o1	i	i	i
O=C(NNC(=O)c1ccccc1F)c1ccc(-c2ccccc2Cl)o1	21	i	i
Cc1noc(C)c1NC(=O)Nc1ccc2c(c1)C(=O)N([C@H](C)CO)C[C@@H](C)[C@H](CN(C)S(=O)(=O)c1c(C)noc1C)OCCCC[C@@H](C)O2	i	i	i
C[C@@H]1CN([C@@H](C)CO)C(=O)c2cc(C#CC3CC3)cnc2O[C@H]1CN(C)C(=O)C1CCCCC1	nt	i	nt
CCOc1ncccc1C(=O)OCc1ccc(C(=O)OC)cc1	i	i	i
N#Cc1ccccc1COC(=O)CCCC1=NS(=O)(=O)c2ccccc2N1	i	i	31.9
O=C(CN1CCOCC1)NCC[C@H]1CC[C@@H](NS(=O)(=O)c2ccc(Cl)cc2)[C@@H](CO)O1	i	i	32
COc1ccc(S(=O)(=O)N(C)C[C@H]2Oc3ccc(NC(=O)Nc4ccc5c(c4)OCO5)cc3CC(=O)N([C@H](C)CO)C[C@@H]2C)cc1	i	428.6	i
C[C@@H]1CN([C@@H](C)CO)C(=O)c2cccc(NS(=O)(=O)c3cccs3)c2O[C@@H]1CN(C)Cc1ccc(Cl)c(Cl)c1	i	i	i
C[C@@H]1CN([C@H](C)CO)C(=O)c2cccc(NC(=O)Nc3ccc(C(F)(F)F)cc3)c2O[C@@H]1CN(C)C(=O)Nc1ccc2c(c1)OCO2	40.9	i	nt
CC(C)NC(=O)N(C)C[C@H]1Oc2ccc(NS(=O)(=O)c3cccs3)cc2C(=O)N([C@@H](C)CO)C[C@@H]1C	nt	i	nt
Cc1ccc(NC(=O)CN2c3cccc4cccc(c34)S2(=O)=O)cc1	i	nt	i
CCCCn1c(N)c(N(CC)C(=O)c2ccncc2)c(=O)[nH]c1=O	i	i	i
Cc1ccc(-c2cccc(C3CC=CC4C3C(=O)N(Cc3ccccc3)C4c3ccc(C(F)(F)F)cc3)c2)cc1 (stereo not drawn)	93	i	i
O=C(CSc1ccc(-c2ccccc2)nn1)c1cccs1	nt	i	16
N=C1/C(=C\c2ccc(-c3ccc(C(=O)O)cc3)o2)C(=O)N=C2SC=C(c3ccccc3)N12	i	nt	i
COCC(=O)Nc1ccc2c(c1)OC[C@H](C)N(CC1CC1)C[C@@H](C)[C@@H](OC)CN(C)C2=O	i	i	20

Assay outcomes (PubChem)
